Laboratory results taken from ChEMBL document CHEMBL5137048, “Design and synthesis of water-soluble prodrugs of rifabutin for intraveneous administration” (Eur J Med Chem, 2022).
In brackets after ≈: the same amount, converted by molar mass.

Columns and labels:
[1] = Water solubility of compound in PBS buffer at pH 7.4 by UPLC-MS analysis; assay type: physicochemical
Outline: (§1)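 Compounds were suspended at a nominal 10 or 50 mg/mL in PBS pH 7.4 or 26 mM HCl, vortexed, and mixed at 35 rpm for 24 h at RT. The mixture was centrifuged, the supernatant filtered and diluted 2000-fold in CH3CN, and analysed by UPLC-MS/MS (MRM). Solubility = AUC(buffer)/AUC(DMSO) × theoretical concentration.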

[2] = Plasma concentration in CD-1 mouse at 7 mg/kg, iv measured after 24 hrs by LC-MS/MS analysis; assay type: ADME, organism-based; conditions: in vivo
Outline: (§2)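 Female CD-1 (RjOrl:SWISS) mice, 8 weeks old at delivery, 9 per compound, given a single IV bolus into a lateral tail vein at 5 mL/kg. Basic compounds were dosed in 0.9% NaCl with 26 mM HCl, with 10% DMSO added for the parent drug; the phosphate prodrug was dosed in PBS pH 7.4. Retrobulbar blood was taken at 5, 15, 30 min and 1, 2, 4, 8, 12, 24 h. Plasma rifabutin was quantified by LC-MS/MS against a calibration curve, with griseofulvin as internal standard.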

[3] = test system: Staphylococcus aureus; test: Antibacterial activity against Staphylococcus aureus assessed assessed as reduction in bacterial growth in CAMHB in absence of human serum measured after 20 hrs by microdilution assay; assay type: functional
Outline: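 S. aureus USA300 UAMS-1625 in CAMHB without serum. CLSI broth microdilution, inoculum 5×10^5 CFU/mL, 2-fold dilutions from 32 µg/mL final. Plates held static at 35 °C for 20 h. MIC was the lowest concentration with no visible growth. Three independent replicates.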

[4] = Elimination half life in CD-1 mouse at 7 mg/kg, iv measured at 5 to 24 hrs by LC-MS/MS analysis; assay type: ADME, organism-based; conditions: in vivo, time lower 5 hrs, read-out: LambdaZ (converted); outline: as §2
[5] = test system: Staphylococcus aureus; test: Antibacterial activity against Staphylococcus aureus assessed as reduction in bacterial growth in CAMHB preincubated 6 hrs followed by human serum addition and measured after 20 hrs by microdilution assay; assay type: functional; conditions: time 26 hrs
Outline: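 S. aureus USA300 UAMS-1625 in CAMHB. Drug at 10-fold the 32 µg/mL top concentration was first preincubated in 100% human serum for 6 h, then serially diluted 2-fold and bacteria added (5×10^5 CFU/mL inoculum). Plates held static at 35 °C for 20 h. MIC read visually. Three independent replicates.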

[6] = Chemical stability of compound by UPLC-MS/MS analysis; conditions: pH 7.4
[7] = Tmax in CD-1 mouse at 7 mg/kg, iv measured at 5 to 24 hrs by LC-MS/MS analysis; assay type: ADME, organism-based; conditions: in vivo, time lower 5 hrs; outline: as §2
[8] = AUC (0 to infinity) in CD-1 mouse at 7 mg/kg, iv measured at 5 to 24 hrs by LC-MS/MS analysis; assay type: ADME, organism-based; design: dose 7 mg/kg, route iv; conditions: in vivo; outline: as §2
[9] = Cmax in CD-1 mouse at 7 mg/kg, iv measured at 5 to 24 hrs by LC-MS/MS analysis; assay type: ADME, organism-based; design: dose 7 mg/kg, route iv; conditions: in vivo; outline: as §2
[10] = test system: Acinetobacter baumannii; test: Antibacterial activity against Acinetobacter baumannii assessed as reduction in bacterial growth in CAMHB preincubated 6 hrs followed by human serum addition and measured after 20 hrs by microdilution assay; assay type: functional
[11] = Water solubility of compound in HCL by UPLC-MS analysis; assay type: physicochemical; outline: as §1
[12] = Tmax in CD-1 mouse at 6.5 mg/kg, iv measured at 5 to 24 hrs by LC-MS/MS analysis; assay type: ADME, organism-based; conditions: in vivo, time lower 5 hrs; outline: as §2
[13] = Cmax in CD-1 mouse at 6.5 mg/kg, iv measured at 5 to 24 hrs by LC-MS/MS analysis; assay type: ADME, organism-based; design: time lower 5 hrs, dose 6.5 mg/kg, route iv; conditions: in vivo; outline: as §2
[14] = Elimination half life in CD-1 mouse at 6.5 mg/kg, iv measured at 5 to 24 hrs by LC-MS/MS analysis; assay type: ADME, organism-based; conditions: in vivo, time lower 5 hrs, read-out: LambdaZ (converted); outline: as §2
[15] = AUC (0 to infinity) in CD-1 mouse at 6.5 mg/kg, iv measured at 5 to 24 hrs by LC-MS/MS analysis; assay type: ADME, organism-based; design: dose 6.5 mg/kg, route iv; conditions: in vivo; outline: as §2
[16] = Plasma concentration in CD-1 mouse at 6.5 mg/kg, iv measured after 24 hrs by LC-MS/MS analysis; assay type: ADME, organism-based; conditions: in vivo; outline: as §2
[17] = Stability in human plasma assessed as compound remaining at 6 hrs by HPLC-MS analysis; assay type: ADME, cell-free; conditions: read-out: Stability
[18] = test system: Acinetobacter baumannii; test: Antibacterial activity against Acinetobacter baumannii HUMC1 assessed as inhibition of bacterial growth incubated for 20 hrs by microdilution assay; assay type: functional
Outline: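 Broth microdilution per CLSI against XDR A. baumannii HUMC1. Inoculum 5×10^5 CFU/mL in RPMI + 10% FCS, or in CAMHB + 50% human serum. Compounds tested as 2-fold dilutions from 32 µg/mL final. Plates incubated without shaking at 35 °C for 20 h. MIC read visually as the lowest concentration with no visible growth. Three independent replicates.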

[19] = AUC (0 to infinity) in CD-1 mouse at 5 mg/kg, iv measured at 5 to 24 hrs by LC-MS/MS analysis; assay type: ADME, organism-based; design: dose 5 mg/kg, route iv; conditions: in vivo; outline: as §2
[20] = Cmax in CD-1 mouse at 5 mg/kg, iv measured at 5 to 24 hrs by LC-MS/MS analysis; assay type: ADME, organism-based; design: dose 5 mg/kg, route iv; conditions: in vivo; outline: as §2
[21] = Elimination half life in CD-1 mouse at 5 mg/kg, iv measured at 5 to 24 hrs by LC-MS/MS analysis; assay type: ADME, organism-based; conditions: in vivo, time lower 5 hrs, read-out: LambdaZ (converted); outline: as §2

solubility [1] | MIC [3] | MIC [5] | Stability [6] | MIC [10] | solubility [11] | remaining at 6 h [17] | MIC [18] | Structure (SMILES) | other results
4500 µg/mL (≈ 3730 µM) | 32 µg/mL (≈ 26.5 µM) | 0.06 µg/mL (≈ 0.0497 µM) | 101% | 1 ng/mL (≈ 0.000828 µM) |  |  |  | CO[C@H]1/C=C/O[C@@]2(C)Oc3c(C)c(O)c4c(c3C2=O)C2NC3(CCN(CC(C)C)CC3)NC2=C(NC(=O)/C(C)=C\C=C\[C@H](C)[C@H](OC(=O)CN(C)C(=O)CNC(=O)OCc2ccc(OP(=O)(O)O)cc2)[C@@H](C)[C@@H](O)[C@@H](C)[C@H](OC(C)=O)[C@@H]1C)C4=O (stereo partly specified) | Drug uptake [2]: Active; half-life [4]: 174 min; Tmax [7]: 4.98 min; AUC(0-inf) [8]: 8200 ng·h/mL; Cmax [9]: 2700 ng/mL
700 µg/mL (≈ 658 µM) | 1 µg/mL (≈ 0.941 µM) | 0.06 µg/mL (≈ 0.0564 µM) | 101% | 1 ng/mL (≈ 0.000941 µM) | 12.2 mg/mL (≈ 11500 µM) |  |  | CO[C@H]1/C=C/O[C@@]2(C)Oc3c(C)c(O)c4c(c3C2=O)C2NC3(CCN(CC(C)C)CC3)NC2=C(NC(=O)/C(C)=C\C=C\[C@H](C)[C@H](OC(=O)CN(C)C(=O)COC(=O)CN(C)C)[C@@H](C)[C@@H](O)[C@@H](C)[C@H](OC(C)=O)[C@@H]1C)C4=O (stereo partly specified) | Tmax [12]: 4.98 min; Cmax [13]: 1100 ng/mL; half-life [14]: 180 min; AUC(0-inf) [15]: 6700 ng·h/mL; Drug uptake [16]: Active
 |  |  |  |  |  | 2% |  | COCCC(=O)N1C2=C3NC(=O)/C(C)=C\C=C\[C@H](C)[C@H](O)[C@@H](C)[C@@H](O)[C@@H](C)[C@H](OC(C)=O)[C@H](C)[C@@H](OC)/C=C/O[C@@]4(C)Oc5c(C)c(O)c(c(c5C4=O)C2NC12CCN(CC(C)C)CC2)C3=O (stereo partly specified) | 
 |  |  |  |  |  | 86% | 0.06 µg/mL (≈ 0.0631 µM) | COCCOC(=O)N1C2=C3NC(=O)/C(C)=C\C=C\[C@H](C)[C@H](O)[C@@H](C)[C@@H](O)[C@@H](C)[C@H](OC(C)=O)[C@H](C)[C@@H](OC)/C=C/O[C@@]4(C)Oc5c(C)c(O)c(c(c5C4=O)C2NC12CCN(CC(C)C)CC2)C3=O (stereo partly specified) | 
> 50000 µg/mL | 16 µg/mL (≈ 14.5 µM) | 0.06 µg/mL (≈ 0.0543 µM) | 99% | 1 ng/mL (≈ 0.000905 µM) | 34.4 mg/mL (≈ 31100 µM) |  |  | CO[C@H]1/C=C/O[C@@]2(C)Oc3c(C)c(O)c4c(c3C2=O)C2NC3(CCN(CC(C)C)CC3)NC2=C(NC(=O)/C(C)=C\C=C\[C@H](C)[C@H](OC(=O)CN(C)C(=O)CNC(=O)[C@@H](N)CCCCN)[C@@H](C)[C@@H](O)[C@@H](C)[C@H](OC(C)=O)[C@@H]1C)C4=O (stereo partly specified) | Tmax [12]: 4.98 min; Cmax [13]: 300 ng/mL; half-life [14]: 642 min; AUC(0-inf) [15]: 1000 ng·h/mL; Drug uptake [16]: Active
200 µg/mL (≈ 236 µM) | 0.016 µg/mL (≈ 0.0189 µM) | 0.03 µg/mL (≈ 0.0354 µM) |  | 0.25 ng/mL (≈ 0.000295 µM) | 17.7 mg/mL (≈ 20900 µM) |  | 0.002 µg/mL (≈ 0.00236 µM) | CO[C@H]1/C=C/O[C@@]2(C)Oc3c(C)c(O)c4c(c3C2=O)C2=NC3(CCN(CC(C)C)CC3)NC2=C(NC(=O)/C(C)=C\C=C\[C@H](C)[C@H](O)[C@@H](C)[C@@H](O)[C@@H](C)[C@H](OC(C)=O)[C@@H]1C)C4=O [RIFABUTIN] | AUC(0-inf) [19]: 6600 ng·h/mL; Cmax [20]: 2200 ng/mL; half-life [21]: 204 min
 |  |  |  |  |  | 99% | > 32 µg/mL | COCCC(=O)O[C@@H]1[C@@H](C)[C@@H](O)[C@@H](C)[C@H](OC(C)=O)[C@H](C)[C@@H](OC)/C=C/O[C@@]2(C)Oc3c(C)c(O)c4c(c3C2=O)C2NC3(CCN(CC(C)C)CC3)NC2=C(NC(=O)/C(C)=C\C=C\[C@@H]1C)C4=O (stereo partly specified) | 
